# Screening data (PubChem)
# Most compounds without a hit are left out; they make up all but 1.8% or so of the library.
# CHRM5 PAM = CHRM5 positive allosteric modulation | P08912 | CHO-K1 hM5, Fluo-8 calcium, ACh EC20 PAM; 0% = ACh EC20, 100% = ACh EC100 | activation, % at 3 µM | hit rate 0.3% among 360,000 | AID 624038;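 active means activation above the run cutoff, the mean activation of all test compounds plus 3 SD, cut at about 18% in these data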
#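 Assay system – human M5 receptor in CHO-K1 cells · Read-out – % activation, ACh-normalized · Technique – Fluo-8 calcium fluorescence · Dosing – single-point, 3 µM nominal · Incubation – Fluo-8 loading 80 min at 37 °C plus 30 min room temperature · Repeats – singlicate, one well per test compound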
# M4 antag = blocks acetylcholine activation of human M4 receptor; inhibition, % at 3 µM; hit rate 0.73% among 360,000; P08173; CHO-hM4 cells, ACh EC80, Fluo-8 calcium fluorescence;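 active means inhibition above its plate's cutoff, the mean inhibition of sample wells plus 3 SD, cut at about 27% in these data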
# Target sequence (P08173 whole entry, looked up): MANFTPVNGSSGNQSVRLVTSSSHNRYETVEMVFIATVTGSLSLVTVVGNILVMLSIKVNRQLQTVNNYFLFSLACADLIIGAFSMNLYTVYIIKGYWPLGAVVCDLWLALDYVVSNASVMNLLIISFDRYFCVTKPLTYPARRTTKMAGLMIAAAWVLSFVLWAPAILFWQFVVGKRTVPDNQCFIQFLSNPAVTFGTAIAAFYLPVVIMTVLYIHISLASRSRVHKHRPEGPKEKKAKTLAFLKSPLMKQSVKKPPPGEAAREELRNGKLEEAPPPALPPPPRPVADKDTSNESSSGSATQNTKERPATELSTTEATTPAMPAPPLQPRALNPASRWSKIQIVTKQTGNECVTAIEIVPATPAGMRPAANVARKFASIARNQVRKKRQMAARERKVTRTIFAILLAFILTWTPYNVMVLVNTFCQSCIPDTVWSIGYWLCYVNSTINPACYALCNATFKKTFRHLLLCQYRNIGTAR
# CHRM4 agonist = agonists of human muscarinic M4 receptor (CHRM4) | P08173 | activation, % at 3 µM | hit rate 0.14% among 360,000 | CHO-K1 hM4/Gqi5, Fluo-8 calcium fluorescence; vehicle 0%, full acetylcholine response 100%;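 active means activation above the run mean over all test wells plus 3 SD, cut at about 32% in these data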;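 further: peak over basal fluorescence ratio per well then scaled between controls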
# CHRM4 PAM = CHRM4 positive allosteric modulation. CHO-K1 hM4/Gqi5, Fluo-8 calcium fluorescence, ACh EC20; 0% = ACh EC20, 100% = maximal ACh. hit rate 0.4% among 360,000. P08173. activation, % at 3 µM;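 active means activation above its plate's cutoff, the mean activation of sample wells plus 3 SD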
# CHRM5 antagonist = blocks acetylcholine activation of human M5 receptor | hit rate 0.59% among 360,000 | CHO-hM5 cells, Fluo-8 calcium fluorescence, ACh EC80 | P08912 | inhibition, % at 3 µM;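 active means inhibition above a per-plate cutoff, the mean of that plate's test compounds plus 3 SD, cut at about 27% in these data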
# CHRM5 agonist = CHRM5 agonism in calcium assay. P08912. CHO-K1 hM5 cells, Fluo-8 calcium fluorescence; 0% DMSO wells, 100% maximal acetylcholine response. activation, % at 3 µM. hit rate 0.19% among 360,000. AID 624037;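 active means activation above the run's mean over test compounds plus 3 SD, cut at about 23% in these data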;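 further: signal is peak over basal fluorescence ratio across the kinetic read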
# A number is an active result; i = inactive.
SMILES,CHRM5 PAM,M4 antag,CHRM4 agonist,CHRM4 PAM,CHRM5 antagonist,CHRM5 agonist
COc1ccc(OC(C)C(=O)Nc2cccc(OC)c2)cc1 (stereo not drawn),19,i,i,i,i,i
COC(=O)c1c(NC(=O)c2ccccc2)sc2c1CC(C)(C)NC2(C)C,i,i,i,i,i,i
S=c1[nH]nc(-c2ccco2)n1-c1cccc2ccccc12,46,i,i,i,i,i
O=C(CSc1n[nH]c(=O)n1C1CC1)Nc1cc(Cl)ccc1Oc1ccccc1,i,46.8,i,i,30.4,i
CCOC(=O)c1c(-c2ccccc2)c[nH]c1C,i,i,i,i,i,i
CC1CCCCN1CC(=O)Nc1ccc(Oc2ccccc2)cc1 (stereo not drawn),i,57,i,i,i,i
CCN1CCN(c2ccc(S(=O)(=O)N3CCCCC3)cc2NC(=O)Cc2ccc(Cl)c(Cl)c2)CC1,i,i,54,i,i,28
Cc1ccc([N+](=O)[O-])c(OCCCN2CCC(Cc3ccccc3)CC2)c1,i,i,39,i,i,i
O=C(O)c1cc(O)ccc1NC(=O)C(c1ccccc1)c1ccccc1,i,i,i,i,i,i
COc1ccc(Cl)cc1NS(=O)(=O)c1cccc(C(=O)NCCCN2CCCC2=O)c1,i,i,i,i,i,i
COc1ccc(N2CCN(C(=O)COC(=O)/C=C/c3ccc(C(F)(F)F)cc3)CC2)cc1,i,i,i,i,i,i
C/C(=N\NC(=O)c1cccc(C)c1)c1ccc(N2CCOCC2)cc1,19,i,i,i,i,i
COc1cccc(-c2sc3ccccc3c2-c2ccc(OCCN(C)C)cc2)c1,i,47,i,i,i,i
CCn1nc(C(=O)O)c(=O)c2cc3c(cc21)OCO3,i,34.3,i,i,i,i
Cc1ccccc1-c1cc2nc(Oc3ccc4c(c3)OCO4)n(C)c(=O)c2s1,i,i,i,i,i,i
CC(=O)Nc1ccc(NC(=S)NC(=O)C2CC2)cc1,i,i,i,25,i,i
COc1cccc(C(C(=O)NCc2ccco2)N(Cc2ccco2)C(=O)Cn2nnc3ccccc32)c1 (stereo not drawn),i,29.7,i,i,i,i
CCn1c(COc2cccc(C)c2)nnc1SCC(=O)Nc1cccc(C(=O)O)c1,i,i,i,i,i,i
Cc1cc(C)n(CC(=O)c2ccc(Br)cc2)c(=O)c1C#N,i,i,i,i,i,i
CCCS(=O)(=O)NC(=O)C1(C)CCN(C(=O)c2cccc(C)c2C)C1 (stereo not drawn),i,i,i,18.8,i,i
CC1(C)CC(=O)C(=Cc2cn(CCC#N)nc2-c2ccc(Cl)cc2)C(=O)C1,i,i,i,19.8,i,i
O=C(O)Cn1c(C(F)(F)F)nc2ccccc21,i,32.1,i,i,i,i
CCOC(=O)C1CCN(C(=O)COC(=O)/C=C/c2ccccc2)CC1,i,i,i,i,i,i
COCCN1Cc2cccc(C(=O)Nc3cc(C)cc(C)c3)c2C1=O,i,i,i,i,i,i
COc1cc2c(cc1NC(=O)CN1CCN(S(=O)(=O)c3ccc(C)cc3)CC1)oc1ccccc12,i,i,i,22,i,i
SMILES,CHRM5 PAM,M4 antag,CHRM4 agonist,CHRM4 PAM,CHRM5 antagonist,CHRM5 agonist
C=CCCC(=O)N1C[C@H]2CON(C)[C@H]2C[C@H]1c1cccc(Oc2ccccc2)c1,i,i,i,i,i,i
CCn1c2ccccc2c2cc(NC(=O)C(C)OC(=O)c3ccc(NC(=O)CC#N)cc3)ccc21 (stereo not drawn),i,i,i,i,i,i
CCOc1ccccc1N(CC(=O)NCCSc1ccccn1)S(=O)(=O)c1ccccc1,i,i,32,i,i,i
O=C(Nc1ccccc1)Nc1ccc2ccccc2c1,i,i,i,i,33.4,i
Cc1ccc2c(c1)N(C(=O)CCC(=O)NCCN1CCOCC1)CCO2,i,i,i,i,i,i
COc1ccc([C@H]2C[C@@H](n3cc(COC(=O)c4ccccc4)nn3)[C@H](O)CN2C(=O)C2CCCCC2)cc1,i,i,i,i,i,i
CC(C)CC(=O)N/C(N)=N/c1nc2ccccc2o1,i,i,i,i,i,i
COc1cc(NC(=O)c2cc3nc(C)cc(C)n3n2)c(OC)cc1Cl,i,i,i,28,i,i
CN1C(=O)CSC1=Nc1cccc(C(=O)O)c1,i,i,i,i,i,i
Clc1ccc(C=Cc2ccccn2)c(Cl)c1,i,i,i,i,i,i
COc1ccccc1N1CCN(C(=O)C(=O)c2c[nH]c3ccccc23)CC1,i,i,i,i,i,i
CCCCCCn1c2c(c(=N)c3c1CCC3)CCC2,i,i,i,i,i,i
CCCCN(C(=O)C1CSC2(C)CCC(=O)N12)c1c(N)n(CC(C)C)c(=O)[nH]c1=O (stereo not drawn),i,i,i,i,i,i
CC(=O)c1c(C)[nH]c(C(=O)OCc2ccccc2)c1C,i,i,i,i,i,i
C=CCCC(=O)N1C[C@H]2CCN(C)[C@H]2C[C@H]1c1ccc(Br)cc1,i,i,i,i,i,i
CC1CC(C)(C)OC(C[N+]2(C)CCCCC2)O1 (stereo not drawn),i,37,i,i,31,i
O=C(CC1C(=O)NCCN1CC1CCCCC1)NCc1cc(F)ccc1F (stereo not drawn),i,i,i,i,27.2,i
C/C(CC(=O)NCc1ccccc1)=N\NC(=O)c1cnccn1,i,i,i,31.3,i,i
CCCc1cc(C(=O)NNC(=S)NC2CCCCC2)cs1,i,i,i,18,i,i
CC1=CC(C)(C)NC(=S)N1c1ccccc1C,i,i,i,i,i,i
Cc1n[nH]c(=O)nc1NC(C)c1ccccc1 (stereo not drawn),i,27.5,i,i,i,i
C/C(=N\NC(=O)c1nn(C)c(C)c1Br)c1cccc(NC(=O)c2ccoc2C)c1,22,i,i,i,i,i
Cc1ccc(CC(=O)NNC(=O)c2ccncc2)cc1C,i,i,i,i,i,i
Cc1c(C(=O)Nc2ccc(S(=O)(=O)Nc3ncccn3)cc2)oc2ccc(F)cc12,i,i,i,i,i,i
COc1ccc(CCNC(=O)Cn2c(=O)n(-c3ccc(C)c(F)c3)c(=O)c3sccc32)cc1OC,i,i,i,32,i,i
CC(C)CN(C(=O)CCNC(=O)c1ccc(Cl)cc1)C1CCS(=O)(=O)C1 (stereo not drawn),18.3,i,i,i,i,i
CCN(CC(=O)Nc1c(F)cccc1F)C(=O)c1ccc2c(c1)OCO2,i,i,i,i,i,i
